Sampled rows, rich in hits. Any-hit rate of the full collection: about 1.3%.
XiGFP reactiv: activators of inactive X chromosome reactivation, primary screen, imaging, XiGFP fibroblasts, GFP high-content imaging, set 2; 360,000 compounds, 0.055% hits; activation, % at 7.58 µM; XiGFP mouse fibroblasts, % GFP-positive cells imaging, 3 d; cells co-treated with 5-aza-dC sensitizer; scaled so ellipticine positive control = 100%; AID 743238, 2013;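 active = mean normalized replicate activation at least 10% and every replicate at or above 10%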;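 note: 0% = median of on-plate neutral control wells and 100% = ellipticine 6 µM median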
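Schedule: 3 d treatment, 15 min room-temperature fixation; system: 68-5-11 XiGFP fibroblast line; buffer or medium: DMEM plus 5-aza-dC sensitizer; control set: ellipticine 6 µM positive control; compound: one concentration, pinned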
S100A4 MyoIIA: inhibitors of S100A4-myosin IIA peptide binding, primary screen, biochemical, fluorescence polarization, TAMRA-MyoIIA peptide; Protein S100-A4 (Homo sapiens), P26447; inhibition, % at 10.7 µM; 360,000 compounds, 0.14% hits; AID 652163, 2013;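 active = mean inhibition of at least 70% across replicates, with every replicate also reaching that level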
Target sequence (P26447 whole entry, looked up): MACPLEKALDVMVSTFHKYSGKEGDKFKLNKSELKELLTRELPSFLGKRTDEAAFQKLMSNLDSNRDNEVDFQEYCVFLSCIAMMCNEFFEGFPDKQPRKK
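Test system: S100A4 monomer protein; Medium: HEPES pH 7.2 with CaCl2, KCl, NaCl, DTT, Triton; Probe or stimulus: TAMRA-labelled myosin IIA heavy-chain peptide probe, 5 nM; Doses: one dose per compound; Times: polarization read 5 min after assay mix addition, stable 5–60 min; Benchmarks: neutral control DMSO, positive control TFP.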
RAD52 inh: RAD52 DNA annealing inhibitors, primary screen, biochemical, FRET, single point, set 2. recombinant RAD52 DNA annealing, FRET fluorescence. inhibition, % at 18.7 µM. 360,000 compounds, 0.46% hits. AID 651710, 2012;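 active = every replicate showing at least 50% inhibition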
Casp6 inh: human caspase-6 inhibitors, primary screen, biochemical, VEID-R110 fluorescence, single point, set 2; 350,000 compounds, 0.53% hits; purified caspase-6, Z-VEID-R110 cleavage fluorescence; P55212; inhibition, % at 12.5 µM;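 active = mean inhibition across replicates at least about 35%, with every replicate also reaching that limit, limit read from the data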;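 note: 0% = median of neutral control wells and 100% = no fluorescence left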
Target sequence (P55212 24-179 limits assumed): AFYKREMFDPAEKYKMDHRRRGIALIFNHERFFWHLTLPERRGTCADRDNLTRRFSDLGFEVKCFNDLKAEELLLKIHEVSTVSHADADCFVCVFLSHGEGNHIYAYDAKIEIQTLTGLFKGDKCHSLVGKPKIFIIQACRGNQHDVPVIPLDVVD
Target sequence (P55212 194-293 limits assumed): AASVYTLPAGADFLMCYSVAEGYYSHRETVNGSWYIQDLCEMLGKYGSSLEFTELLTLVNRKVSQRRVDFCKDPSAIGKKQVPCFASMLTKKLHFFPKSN
AF4-AF9 inh: inhibitors of AF4 peptide binding to AF9, primary screen, biochemical, AlphaScreen, biotin-AF4 peptide, FLAG-AF9, single point; inhibition, % at 10 µM; 350,000 compounds, 0.47% hits; AID 651704, 2012; Protein AF-9 (Homo sapiens), P42568;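 active = every replicate reaching a set inhibition limit, whatever the replicate mean, cut at about 25% in these data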;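 note: 0% = plate neutral control median and 100% = total signal loss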
RAD54 branch: inhibitors of human RAD54 branch migration, primary screen, biochemical, fluorescence, single point; DNA repair and recombination protein RAD54-like (Homo sapiens), Q92698; RAD54 Holliday junction branch migration, FAM/BHQ fluorescence; inhibition, % at 10.4 µM; 360,000 compounds, 0.14% hits; AID 602329, 2012;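 active = mean normalized replicate activity at least 40 and at least half of replicates scoring 40 or more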;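 note: 0% = median of neutral control wells and 100% = median of positive control wells; inhibitors cause a drop in the FAM fluorescence signal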
The depositor's hits bear a star.

How did O=C(O)c1ccccc1N/N=C/c1cc(Br)cc(Br)c1O do in these assays?
XiGFP reactiv: 0; S100A4 MyoIIA: 1; RAD52 inh: -18; Casp6 inh: 2; AF4-AF9 inh: 30*; RAD54 branch: -7

What do the screens show for `Cc1ccc(S(=O)(=O)N(Cc2cccnc2)Cc2cc3ccccc3[nH]c2=O)cc1`?
XiGFP reactiv: 0; S100A4 MyoIIA: 1; RAD52 inh: -5; Casp6 inh: 1; AF4-AF9 inh: 29*; RAD54 branch: -2

How did CO[C@H]1CN(C)C(=O)c2ccc(NS(=O)(=O)c3ccc(-c4ccccc4)cc3)cc2OC[C@@H](C)NC[C@H]1C do in these assays?
XiGFP reactiv: 0; S100A4 MyoIIA: -2; RAD52 inh: 16; Casp6 inh: -1; AF4-AF9 inh: -1; RAD54 branch: -4

What do the screens show for `COc1ccc2c3c([nH]c2c1)[C@@H](CO)N(C(=O)CC1CC1)CC31CN(Cc2ccncc2)C1`?
XiGFP reactiv: 0; S100A4 MyoIIA: 4; RAD52 inh: -6; Casp6 inh: 2; AF4-AF9 inh: 15

What do the screens show for `C[C@@H]1CN([C@H](C)CO)C(=O)Cc2cc(NC(=O)C3CC3)ccc2O[C@H]1CN(C)Cc1ccccc1`?
XiGFP reactiv: 0; S100A4 MyoIIA: -18; RAD52 inh: 3; Casp6 inh: 2; AF4-AF9 inh: 2; RAD54 branch: -4

What do the screens show for `O=C(C[C@H]1CC[C@H]2[C@@H](COC[C@H](O)CN2S(=O)(=O)c2ccccc2)O1)NCc1ccc(-c2ccccc2)cc1`?
XiGFP reactiv: 0; S100A4 MyoIIA: -6; RAD52 inh: 92*; Casp6 inh: -11; AF4-AF9 inh: 21; RAD54 branch: 3

What do the screens show for `Nc1c(C(=O)NCC2CCCO2)sc2nc3c(c(-c4ccco4)c12)CC/C3=C\c1ccco1` (stereo not given)?
XiGFP reactiv: 0; S100A4 MyoIIA: -1; RAD52 inh: -75; Casp6 inh: 42*; AF4-AF9 inh: 3; RAD54 branch: 0

Results for C=C(CCC(=O)c1ccccc1)C(=O)c1ccccc1 ?
XiGFP reactiv: 1; S100A4 MyoIIA: 1; RAD52 inh: 0; Casp6 inh: 61*; AF4-AF9 inh: 2

Results for O=C(NCCc1ccncc1)Nc1ccc(F)cc1 ?
XiGFP reactiv: 0; S100A4 MyoIIA: 103*; RAD52 inh: -11; Casp6 inh: 12; AF4-AF9 inh: -23; RAD54 branch: -6

How did C[C@@H]1CN([C@@H](C)CO)C(=O)c2cc(NS(=O)(=O)c3ccccc3)ccc2O[C@@H](C)CCCCO[C@H]1CN(C)C(=O)Nc1ccc(C(F)(F)F)cc1 do in these assays?
XiGFP reactiv: 0; S100A4 MyoIIA: -11; RAD52 inh: 16; Casp6 inh: -2; AF4-AF9 inh: -2

How did C[C@@H]1CN([C@@H](C)CO)C(=O)CCCn2nncc2CO[C@H]1CN(C)C(=O)Nc1cccc(C(F)(F)F)c1 do in these assays?
XiGFP reactiv: 0; S100A4 MyoIIA: 5; RAD52 inh: -7; Casp6 inh: 0; AF4-AF9 inh: -1; RAD54 branch: 5

How did C[C@H]1CN([C@@H](C)CO)C(=O)c2cc(N(C)C)ccc2O[C@@H]1CN(C)Cc1ccc(-c2ccccc2)cc1 do in these assays?
XiGFP reactiv: 0; S100A4 MyoIIA: -3; RAD52 inh: 10; Casp6 inh: 1; AF4-AF9 inh: 40*; RAD54 branch: -16

Results for CCNC(=O)C[C@H]1CC[C@H]2[C@@H](COc3ccc(NC(=O)c4cccc(C#N)c4)cc3C(=O)N2C)O1 ?
XiGFP reactiv: 0

What do the screens show for `C[C@H](CO)N1C[C@H](C)[C@@H](CN(C)Cc2ccccc2F)Oc2ncc(/C=C/c3ccccc3)cc2C1=O`?
XiGFP reactiv: 0; S100A4 MyoIIA: 0; RAD52 inh: 2; Casp6 inh: 0; AF4-AF9 inh: 28*; RAD54 branch: 5

Results for CC(C)C(=O)C1=Cc2cccc([N+](=O)[O-])c2OC1N1CCOCC1 (stereo not given) ?
XiGFP reactiv: 0; S100A4 MyoIIA: 1; RAD52 inh: -17; Casp6 inh: 37*; AF4-AF9 inh: 0; RAD54 branch: 0

How did CC(=O)N1CCN(c2ccc(NCc3ccc(C)s3)cc2)CC1 do in these assays?
XiGFP reactiv: 0; S100A4 MyoIIA: 2; RAD52 inh: 5; Casp6 inh: 0; AF4-AF9 inh: 27*; RAD54 branch: 4

Results for CC(=O)Oc1cc(C(=O)OCC(=O)NC23CC4CC(CC(C4)C2)C3)cc(OC(C)=O)c1OC(C)=O ?
XiGFP reactiv: 0; S100A4 MyoIIA: 1; RAD52 inh: -3; Casp6 inh: 41*; AF4-AF9 inh: 4; RAD54 branch: -3

What do the screens show for `NC(=O)c1ccc(NC(=O)COC(=O)/C=C/c2ccc(Br)o2)cc1`?
XiGFP reactiv: 0; S100A4 MyoIIA: -1; RAD52 inh: -32; Casp6 inh: 80*; AF4-AF9 inh: -3; RAD54 branch: -12

How did COc1ccccc1/C=C\C=N\n1c(-c2ccc(Cl)cc2Cl)n[nH]c1=S do in these assays?
XiGFP reactiv: 0

How did COc1ccc(CSc2nc(C)cc(C)c2C#N)cc1 do in these assays?
S100A4 MyoIIA: 0; RAD52 inh: -10; Casp6 inh: 0; AF4-AF9 inh: 25*; RAD54 branch: 4

Results for Cc1noc(C)c1NC(=O)Nc1ccc2c(c1)CC(=O)N([C@@H](C)CO)C[C@@H](C)[C@H](CN(C)C)O2 ?
XiGFP reactiv: -1; S100A4 MyoIIA: 44; RAD52 inh: 3; Casp6 inh: 1; AF4-AF9 inh: -4; RAD54 branch: -1

How did CCCC#Cc1cnc2c(c1)C(=O)N([C@H](C)CO)C[C@@H](C)[C@H](CN(C)CCC)O2 do in these assays?
XiGFP reactiv: -1; S100A4 MyoIIA: -2; RAD52 inh: 31; Casp6 inh: 1; AF4-AF9 inh: 6; RAD54 branch: -9

What do the screens show for `CC=Cc1ccc2n(c1=O)C[C@H]1[C@H](CO)[C@@H](C(=O)NC3CCCC3)N(Cc3ccccc3)[C@@H]21` (mixture of isomers)?
XiGFP reactiv: 0; S100A4 MyoIIA: 7; RAD52 inh: -5; Casp6 inh: 9; AF4-AF9 inh: -4; RAD54 branch: -7

What do the screens show for `COc1ccc2c3c(n(C)c2c1)[C@H](CO)N(C(=O)C1CCCCC1)CC31CCN(C)CC1`?
XiGFP reactiv: 0; AF4-AF9 inh: 9

Results for Cc1cc2c(cc1S(=O)(=O)N1CCN(c3cccc(C)c3C)CC1)OCCN2C ?
XiGFP reactiv: 0; S100A4 MyoIIA: 153*; RAD52 inh: -14; Casp6 inh: -1; AF4-AF9 inh: 5; RAD54 branch: -8

What do the screens show for `O=C(NCC(c1ccco1)N1CCN(c2ccc(F)cc2)CC1)c1ccc2c(c1)OCO2` (stereo not given)?
XiGFP reactiv: 0; S100A4 MyoIIA: 1; RAD52 inh: -17; Casp6 inh: 0; AF4-AF9 inh: 3; RAD54 branch: 12
